We go through 3 compounds from ChEMBL document CHEMBL1121375, “Synthesis and structure-function studies of melanocyte stimulating hormone analogues modified in the 2 and 4(7) positions: comparison of activities on frog skin melanophores and melanoma adenylate cyclase” (1980).

The species entered for one experiment is Mus musculus. The experiment is described as follows: Relative potency using melanoma adenylate cyclase bioassay system from S-91 melanoma tumors grown in DBA/2J mice. Type of experiment: functional. A digest of the protocol: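 Particulate membrane fraction from S-91 melanoma tumors; 100 μg membrane protein starts the reaction. Medium: 1 mM [α-³²P]ATP, 5 mM MgCl₂, 1 mM cAMP, 0.5 mM IBMX, 1 mM DTT, 20 mM creatine phosphate, 100 U/mL creatine phosphokinase, 10 μM GTP, 30 mM Tris-HCl pH 7.5. 10 min at 30 °C; [³²P]cAMP isolated and counted. Potency from half-maximal response relative to α-MSH.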

Experiment [1] relates to Melanocortin receptor (Rana berlandieri). The experiment is described as follows: Relative potency using frog skin bioassay system.

Square brackets hold non-standard residues; d marks the D form. Peptide text beside a SMILES is read from it. Nle = CCCC[C@H](N)C(=O)O

In the case of `CCCC[C@H](NC(=O)[C@H](CO)NC(=O)[C@H](Cc1ccccc1)NC(=O)[C@H](CO)NC(C)=O)C(=O)N[C@@H](CCC(=O)O)C(=O)N[C@@H](Cc1c[nH]cn1)C(=O)N[C@@H](Cc1ccccc1)C(=O)N[C@@H](CCCN=C(N)N)C(=O)N[C@@H](Cc1c[nH]c2ccccc12)C(=O)NCC(=O)N[C@@H](CCCCN)C(=O)N1CCC[C@H]1C(=O)N[C@H](C(N)=O)C(C)C`, the Potency was 0.9 in the experiment filed under Mus musculus and 0.82 in experiment [1].

As to `CCCC[C@H](NC(=O)[C@H](CCCCN)NC(=O)[C@H](Cc1ccc(O)cc1)NC(=O)[C@@H]1CCCN1C(=O)CNC(=O)[C@H](CCC(=O)O)NC(=O)[C@@H](N)CC(=O)O)C(=O)N[C@@H](CCC(=O)O)C(=O)N[C@@H](Cc1c[nH]cn1)C(=O)N[C@@H](Cc1ccccc1)C(=O)N[C@@H](CCCN=C(N)N)C(=O)N[C@@H](Cc1c[nH]c2ccccc12)C(=O)NCC(=O)N[C@@H](CO)C(=O)N1CCC[C@H]1C(=O)N1CCC[C@H]1C(=O)N[C@@H](CCCCN)C(=O)N[C@@H](CC(=O)O)C(=O)O` (H-DEGPYK[Nle]EHFRWGSPPKD-OH), the values for the Potency (in the experiment filed under Mus musculus; in experiment [1]) were 4.2 and 5.2, respectively.

As for H-DEGPYKMEHFRWGSPPKD-OH, the figures for the Potency (in the experiment listed under Mus musculus; in experiment [1]) were 2.2 and 0.55, respectively.
